Data taken from ChEMBL document CHEMBL4118144, “Design, Synthesis, and Testing of Potent, Selective Hepsin Inhibitors via Application of an Automated Closed-Loop Optimization Platform” (J Med Chem, 2018).
Activity calls are given as the source filed them. The calls are words filed in the database; no cut-off is given here.

test system: not listed separately; test: Chromatographic hydrophobicity index, log D of the compound at pH 7 by HPLC/UV analysis; type: physicochemical; conditions: buffer

Row | chromatographic logD | Structure (SMILES)
1 | 1.5 | Cc1ccc(NC(=O)N[C@@H](C(=O)Nc2ccc(C(=N)N)cc2)C2CCCCC2)cc1
2 | 1.5 | N=C(N)c1ccc(NC(=O)[C@H](NS(=O)(=O)c2ccc(Cl)cc2)C2CCCCC2)cc1
3 | 0.8 | Cc1ccc(S(=O)(=O)NC(C(=O)Nc2ccc(C(=N)N)cc2)C(C)C)cc1 (stereo unspecified)
4 | 1.2 | Cc1ccc(S(=O)(=O)NC(CC(C)C)C(=O)Nc2ccc(C(=N)N)cc2)cc1 (stereo unspecified)
5 | 1.7 | Cc1ccc(C(=O)N[C@@H](C(=O)Nc2ccc(C(=N)N)cc2)C2CCCCC2)cc1
6 | 0.9 | Cc1ccc(S(=O)(=O)NC(C(=O)Nc2ccc(C(=N)N)cc2)c2ccccc2)cc1 (stereo unspecified)
7 | 1.2 | N=C(N)c1ccc(NC(=O)[C@H](NS(=O)(=O)c2ccccc2)C2CCCCC2)cc1
8 | 1.1 | CCCCC(NS(=O)(=O)c1ccc(C)cc1)C(=O)Nc1cccc(C(=N)N)c1 (stereo unspecified)
9 | 1.8 | Cc1ccc(S(=O)(=O)N(C)C(CC(C)C)C(=O)Nc2ccc(C(=N)N)cc2)cc1 (stereo unspecified)
10 | 1.4 | Cc1ccc(S(=O)(=O)NC(CC(=O)Nc2ccc(C(=N)N)cc2)C2CCCCC2)cc1 (stereo unspecified)
11 | 1.3 | COc1ccc(S(=O)(=O)N[C@@H](C(=O)Nc2ccc(C(=N)N)cc2)C2CCCCC2)cc1
12 | 1.3 | Cc1ccc(S(=O)(=O)N[C@H](C(=O)Nc2ccc(C(=N)N)cc2)C2CCCCC2)cc1
13 | 1.7 | N=C(N)c1ccc(NC(=O)[C@H](NS(=O)(=O)c2ccc(C(F)(F)F)cc2)C2CCCCC2)cc1
14 | 0.4 | Cc1ccc(S(=O)(=O)NC(C(=O)Nc2ccc(C(=N)N)cc2)C2CCCC2)cc1 (stereo unspecified)
15 | 1.6 | Cc1ccc(S(=O)(=O)NCC(Cc2ccccc2)C(=O)Nc2ccc(C(=N)N)cc2)cc1 (stereo unspecified)
16 | 1.4 | CCCCC(NS(=O)(=O)c1ccc(C)cc1)C(=O)Nc1ccc(C(=N)N)cc1F (stereo unspecified)
17 | 0.4 | Cc1ccc(S(=O)(=O)NC(C(=O)Nc2ccc(C(=N)N)cc2)C2CCOCC2)cc1 (stereo unspecified)

molecular target: T1, Serine protease hepsin (Homo sapiens, UniProt P05981, D161E/R162K); test: Inhibition of recombinant C-terminal His10-tagged human Hepsin (R45 to […] residues) D161E/ R162K double mutant expressed in mouse NS0 cells using Boc-QRR-AMC as substrate after 15 mins by manual fluorescence assay; conditions: not given

Row | IC50 | Structure (SMILES)
18 | 0.25 µM | Cc1ccc(S(=O)(=O)NC(C(=O)Nc2ccc(C(=N)N)cc2)c2ccccc2)cc1 (stereo unspecified)
19 | 0.22 µM | Cc1ccc(S(=O)(=O)N[C@H](C(=O)Nc2ccc(C(=N)N)cc2)C2CCCCC2)cc1
20 | 0.85 µM | N=C(N)c1ccc(NC(=O)[C@H](NS(=O)(=O)c2ccc(C(F)(F)F)cc2)C2CCCCC2)cc1

molecular target: T1, Serine protease hepsin; test: Inhibition of recombinant C-terminal His10-tagged human Hepsin (R45 to […] residues) D161E/ R162K double mutant expressed in mouse NS0 cells using Boc-QRR-AMC as substrate after 15 mins by automated fluorescence assay; conditions: not given
Outline: (§1)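 On-line assay integrated with the flow-synthesis platform: a 20 µL aliquot of each product solution captured automatically, HPLC-purified, then diluted and assayed.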

Row | IC50 | Structure (SMILES)
21 | 2 µM | Cc1ccc(NC(=O)N[C@@H](C(=O)Nc2ccc(C(=N)N)cc2)C2CCCCC2)cc1
22 | 0.1 µM | N=C(N)c1ccc(NC(=O)[C@H](NS(=O)(=O)c2ccc(Cl)cc2)C2CCCCC2)cc1
23 | 1.8 µM | Cc1ccc(S(=O)(=O)NC(C(=O)Nc2ccc(C(=N)N)cc2)C(C)C)cc1 (stereo unspecified)
24 | 0.6 to 0.9 µM | Cc1ccc(S(=O)(=O)NC(CC(C)C)C(=O)Nc2ccc(C(=N)N)cc2)cc1 (stereo unspecified)
25 | 5 µM | Cc1ccc(C(=O)N[C@@H](C(=O)Nc2ccc(C(=N)N)cc2)C2CCCCC2)cc1
26 | 1.1 µM | N=C(N)c1ccc(NC(=O)[C@H](NS(=O)(=O)c2ccccc2)C2CCCCC2)cc1
27 | 73 µM | CCCCC(NS(=O)(=O)c1ccc(C)cc1)C(=O)Nc1cccc(C(=N)N)c1 (stereo unspecified)
28 | > 19 µM | Cc1ccc(S(=O)(=O)N(C)C(CC(C)C)C(=O)Nc2ccc(C(=N)N)cc2)cc1 (stereo unspecified)
29 | 11 µM | Cc1ccc(S(=O)(=O)NC(CC(=O)Nc2ccc(C(=N)N)cc2)C2CCCCC2)cc1 (stereo unspecified)
30 | 0.3 µM | COc1ccc(S(=O)(=O)N[C@@H](C(=O)Nc2ccc(C(=N)N)cc2)C2CCCCC2)cc1
31 | 0.68 µM | N=C(N)c1ccc(NC(=O)[C@H](NS(=O)(=O)c2ccc(C(F)(F)F)cc2)C2CCCCC2)cc1
32 | 0.86 µM | Cc1ccc(S(=O)(=O)NC(C(=O)Nc2ccc(C(=N)N)cc2)C2CCCC2)cc1 (stereo unspecified)
33 | 3 µM | Cc1ccc(S(=O)(=O)NCC(Cc2ccccc2)C(=O)Nc2ccc(C(=N)N)cc2)cc1 (stereo unspecified)
34 | 0.9 µM | CCCCC(NS(=O)(=O)c1ccc(C)cc1)C(=O)Nc1ccc(C(=N)N)cc1F (stereo unspecified)
35 | 1.4 µM | Cc1ccc(S(=O)(=O)NC(C(=O)Nc2ccc(C(=N)N)cc2)C2CCOCC2)cc1 (stereo unspecified)

molecular target: T2, Urokinase-type plasminogen activator (Homo sapiens, UniProt P00749); test: Inhibition of recombinant C-terminal His10-tagged human uPA (M1 to L431 residues) expressed in mouse NS0 cells using Z-GGR-AMC as substrate after 15 mins by automated fluorescence assay; conditions: not given; outline: as §1

Row | IC50 | Structure (SMILES)
36 | 43 µM | Cc1ccc(NC(=O)N[C@@H](C(=O)Nc2ccc(C(=N)N)cc2)C2CCCCC2)cc1
37 | 18 µM | N=C(N)c1ccc(NC(=O)[C@H](NS(=O)(=O)c2ccc(Cl)cc2)C2CCCCC2)cc1
38 | 7.2 µM | Cc1ccc(S(=O)(=O)NC(C(=O)Nc2ccc(C(=N)N)cc2)C(C)C)cc1 (stereo unspecified)
39 | 11 to 20 µM | Cc1ccc(S(=O)(=O)NC(CC(C)C)C(=O)Nc2ccc(C(=N)N)cc2)cc1 (stereo unspecified)
40 | 24.5 µM | Cc1ccc(C(=O)N[C@@H](C(=O)Nc2ccc(C(=N)N)cc2)C2CCCCC2)cc1
41 | 22 µM | N=C(N)c1ccc(NC(=O)[C@H](NS(=O)(=O)c2ccccc2)C2CCCCC2)cc1
42 | 19 µM | CCCCC(NS(=O)(=O)c1ccc(C)cc1)C(=O)Nc1cccc(C(=N)N)c1 (stereo unspecified)
43 | 24 µM | Cc1ccc(S(=O)(=O)N(C)C(CC(C)C)C(=O)Nc2ccc(C(=N)N)cc2)cc1 (stereo unspecified)
44 | 68 µM | Cc1ccc(S(=O)(=O)NC(CC(=O)Nc2ccc(C(=N)N)cc2)C2CCCCC2)cc1 (stereo unspecified)
45 | 12 µM | COc1ccc(S(=O)(=O)N[C@@H](C(=O)Nc2ccc(C(=N)N)cc2)C2CCCCC2)cc1
46 | 4.7 µM | N=C(N)c1ccc(NC(=O)[C@H](NS(=O)(=O)c2ccc(C(F)(F)F)cc2)C2CCCCC2)cc1
47 | 64 µM | Cc1ccc(S(=O)(=O)NC(C(=O)Nc2ccc(C(=N)N)cc2)C2CCCC2)cc1 (stereo unspecified)
48 | 1 µM | Cc1ccc(S(=O)(=O)NCC(Cc2ccccc2)C(=O)Nc2ccc(C(=N)N)cc2)cc1 (stereo unspecified)
49 | 8 µM | CCCCC(NS(=O)(=O)c1ccc(C)cc1)C(=O)Nc1ccc(C(=N)N)cc1F (stereo unspecified)
50 | > 19 µM | Cc1ccc(S(=O)(=O)NC(C(=O)Nc2ccc(C(=N)N)cc2)C2CCOCC2)cc1 (stereo unspecified)

molecular target: T2, Urokinase-type plasminogen activator; test: Inhibition of recombinant C-terminal His10-tagged human uPA (M1 to L431 residues) expressed in mouse NS0 cells using Z-GGR-AMC as substrate after 15 mins by manual fluorescence assay; conditions: not given

Row | IC50 | Structure (SMILES)
51 | 60 µM | Cc1ccc(S(=O)(=O)NC(C(=O)Nc2ccc(C(=N)N)cc2)c2ccccc2)cc1 (stereo unspecified)
52 | > 1950 µM | N=C(N)c1ccc(NC(=O)[C@H](NS(=O)(=O)c2ccc(C(F)(F)F)cc2)C2CCCCC2)cc1

molecular target: T3, Serine protease hepsin (Homo sapiens, UniProt P05981); test: Inhibition of doxycycline induced Hepsin in human MCF10A cells assessed as prevention in loss of HAI-1 level at 10 uM preincubated for 30 mins followed by doxycycline addition measured after 6 hrs by Immunoblot assay; type: cell-based; conditions: not given
Outline: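 MCF10A-Indu20-hepsin cells (Dox-inducible hepsin) pretreated 30 min with compound or DMSO, then hepsin induced with 100 ng/mL doxycycline for 6 h; HAI-1 protein scored by immunoblot.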

T3 sequence (P05981 1-162 limits assumed): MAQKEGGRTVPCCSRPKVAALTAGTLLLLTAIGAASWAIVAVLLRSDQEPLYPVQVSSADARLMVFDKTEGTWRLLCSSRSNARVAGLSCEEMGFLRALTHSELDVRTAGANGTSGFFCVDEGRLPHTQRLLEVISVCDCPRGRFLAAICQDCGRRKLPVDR
T3 sequence (P05981 163-417 limits assumed): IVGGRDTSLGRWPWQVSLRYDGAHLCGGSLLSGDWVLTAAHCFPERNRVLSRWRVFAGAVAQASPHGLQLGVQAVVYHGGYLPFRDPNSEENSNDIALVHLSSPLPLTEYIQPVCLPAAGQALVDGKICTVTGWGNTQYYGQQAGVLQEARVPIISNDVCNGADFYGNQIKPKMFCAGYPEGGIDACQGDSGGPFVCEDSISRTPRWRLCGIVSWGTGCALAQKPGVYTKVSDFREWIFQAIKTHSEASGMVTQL

Row | inhibition | Structure (SMILES)
53 | inactive | N=C(N)c1ccc(NC(=O)[C@H](NS(=O)(=O)c2ccc(C(F)(F)F)cc2)C2CCCCC2)cc1

molecular target: T3, Serine protease hepsin; test: Inhibition of doxycycline induced Hepsin in human MCF10A cells using Boc-QRR-AMC as substrate preincubated for 24 hrs followed by doxycycline induction for 24 hrs and subsequent addition of substrate by fluorescence assay; type: cell-based; conditions: not given

Row | IC50 | Structure (SMILES)
54 | 3.15 µM | N=C(N)c1ccc(NC(=O)[C@H](NS(=O)(=O)c2ccc(C(F)(F)F)cc2)C2CCCCC2)cc1

molecular target: T3, Serine protease hepsin; test: Inhibition of hepsin-mediated conversion of Pro-HGF into active form in human Hs578T cells assessed as decrease in MET phosphorylation at 1 to 10 uM preincubated for 30 mins followed by recombinant human pro-HGF addition measured after 30 mins by immunoblot method; type: cell-based; conditions: not given
Outline: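 Hs578T or HCC1937 breast cells incubated with DMSO or inhibitor, then 50 ng/mL recombinant human Pro-HGF added; MET pathway activation (phospho-MET) assessed by immunoblotting.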

Row | inhibition | Structure (SMILES)
55 | Active | N=C(N)c1ccc(NC(=O)[C@H](NS(=O)(=O)c2ccc(C(F)(F)F)cc2)C2CCCCC2)cc1

species on record: Homo sapiens; test: Selectivity ratio of IC50 for recombinant C-terminal His10-tagged human uPA (M1 to L431 residues) to IC50 for recombinant C-terminal His10-tagged human Hepsin (R45 to […] residues) D161E/ R162K double mutant by automated fluorescence assay; conditions: not given

Row | Ratio IC50 | Structure (SMILES)
56 | 22 | Cc1ccc(NC(=O)N[C@@H](C(=O)Nc2ccc(C(=N)N)cc2)C2CCCCC2)cc1
57 | 180 | N=C(N)c1ccc(NC(=O)[C@H](NS(=O)(=O)c2ccc(Cl)cc2)C2CCCCC2)cc1
58 | 4 | Cc1ccc(S(=O)(=O)NC(C(=O)Nc2ccc(C(=N)N)cc2)C(C)C)cc1 (stereo unspecified)
59 | 12 to 33 | Cc1ccc(S(=O)(=O)NC(CC(C)C)C(=O)Nc2ccc(C(=N)N)cc2)cc1 (stereo unspecified)
60 | 5 | Cc1ccc(C(=O)N[C@@H](C(=O)Nc2ccc(C(=N)N)cc2)C2CCCCC2)cc1
61 | 20 | N=C(N)c1ccc(NC(=O)[C@H](NS(=O)(=O)c2ccccc2)C2CCCCC2)cc1
62 | 0.26 | CCCCC(NS(=O)(=O)c1ccc(C)cc1)C(=O)Nc1cccc(C(=N)N)c1 (stereo unspecified)
63 | < 1 | Cc1ccc(S(=O)(=O)N(C)C(CC(C)C)C(=O)Nc2ccc(C(=N)N)cc2)cc1 (stereo unspecified)
64 | 6 | Cc1ccc(S(=O)(=O)NC(CC(=O)Nc2ccc(C(=N)N)cc2)C2CCCCC2)cc1 (stereo unspecified)
65 | 40 | COc1ccc(S(=O)(=O)N[C@@H](C(=O)Nc2ccc(C(=N)N)cc2)C2CCCCC2)cc1
66 | 7 | N=C(N)c1ccc(NC(=O)[C@H](NS(=O)(=O)c2ccc(C(F)(F)F)cc2)C2CCCCC2)cc1
67 | 74 | Cc1ccc(S(=O)(=O)NC(C(=O)Nc2ccc(C(=N)N)cc2)C2CCCC2)cc1 (stereo unspecified)
68 | 0.3 | Cc1ccc(S(=O)(=O)NCC(Cc2ccccc2)C(=O)Nc2ccc(C(=N)N)cc2)cc1 (stereo unspecified)
69 | 9 | CCCCC(NS(=O)(=O)c1ccc(C)cc1)C(=O)Nc1ccc(C(=N)N)cc1F (stereo unspecified)
70 | > 13 | Cc1ccc(S(=O)(=O)NC(C(=O)Nc2ccc(C(=N)N)cc2)C2CCOCC2)cc1 (stereo unspecified)

species on record: Homo sapiens; test: Selectivity ratio of IC50 for recombinant C-terminal His10-tagged human uPA (M1 to L431 residues) to IC50 for recombinant C-terminal His10-tagged human Hepsin (R45 to […] residues) D161E/ R162K double mutant by manual fluorescence assay; conditions: not given

Row | Ratio IC50 | Structure (SMILES)
71 | > 2300 | N=C(N)c1ccc(NC(=O)[C@H](NS(=O)(=O)c2ccc(C(F)(F)F)cc2)C2CCCCC2)cc1
